Experimental data taken from ChEMBL document CHEMBL5661979, “Pharmacological inhibition of BMK1 suppresses tumor growth through promyelocytic leukemia protein” (Cancer Cell, 2010).
pIC50: −log10 of the molar value. The source made the active and inactive calls. The rule behind the calls is not given here.

Legend:
[1] = target: Cyclin-dependent kinase 2 (Homo sapiens, UniProt P24941); experiment: Inhibition of CDK2 K2 site in human HeLa cells lysate pre incubated for 15 mins followed by ATP acyl phosphate probe addition and measured after 10 mins by LC-MS/MS analysis; format: subcellular
Outline: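 KiNativ profiling in HeLa lysate (5 mg/mL total protein). Lysate incubated 15 min with inhibitor at 50, 10, 2, 0.8 or 0 μM. ATP or ADP acylphosphate probe then added (5 μM final) and reacted 10 min. Reaction stopped with urea and analysed by targeted MS, using up to four fragment ions per kinase peptide-probe conjugate. % inhibition taken against untreated lysate. Run in duplicate.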

eIF-2-alpha kinase GCN2 = eIF-2-alpha kinase GCN2 (Homo sapiens, UniProt Q9P2K8); experiment: Inhibition of GCN2 in human HeLa cells lysate pre incubated for 15 mins followed by ATP acyl phosphate probe addition and measured after 10 mins by LC-MS/MS analysis; format: subcellular
[2] = target: Serine/threonine-protein kinase TAO3 (Homo sapiens, UniProt Q9H2K8); experiment: Inhibition of TAO3 in human HeLa cells lysate pre incubated for 15 mins followed by ATP acyl phosphate probe addition and measured after 10 mins by LC-MS/MS analysis; format: subcellular
[3] = target: Ribosomal protein S6 kinase alpha-1 (Homo sapiens, UniProt Q15418); experiment: Inhibition of RSK1 domain 2 K1 site in human HeLa cells lysate pre incubated for 15 mins followed by ADP acyl phosphate probe addition and measured after 10 mins by LC-MS/MS analysis; format: subcellular
[4] = target: Epidermal growth factor receptor (Homo sapiens, UniProt P00533); experiment: Inhibition of EGFR in human HeLa cells lysate pre incubated for 15 mins followed by ADP acyl phosphate probe addition and measured after 10 mins by LC-MS/MS analysis; format: subcellular
[5] = target: T1, Serine/threonine-protein kinase Sgk3 (Homo sapiens, UniProt Q96BR1); experiment: Inhibition of SGK3 in human HeLa cells lysate pre incubated for 15 mins followed by ADP acyl phosphate probe addition and measured after 10 mins by LC-MS/MS analysis; format: subcellular
T1 sequence (Q96BR1 whole entry): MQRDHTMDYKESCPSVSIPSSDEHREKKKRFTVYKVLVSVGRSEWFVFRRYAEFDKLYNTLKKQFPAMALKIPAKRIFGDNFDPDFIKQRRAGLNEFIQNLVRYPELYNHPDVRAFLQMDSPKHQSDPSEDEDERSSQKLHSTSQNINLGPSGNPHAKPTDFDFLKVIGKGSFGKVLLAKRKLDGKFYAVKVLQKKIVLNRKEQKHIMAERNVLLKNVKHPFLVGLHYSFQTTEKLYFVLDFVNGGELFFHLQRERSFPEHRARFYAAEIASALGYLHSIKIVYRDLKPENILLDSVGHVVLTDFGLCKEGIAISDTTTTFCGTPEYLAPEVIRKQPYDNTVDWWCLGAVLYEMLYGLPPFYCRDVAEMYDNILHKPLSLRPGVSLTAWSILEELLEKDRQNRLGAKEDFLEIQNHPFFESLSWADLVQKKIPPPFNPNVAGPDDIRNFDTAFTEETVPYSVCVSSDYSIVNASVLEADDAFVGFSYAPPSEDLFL

[6] = target: T2, Dual specificity mitogen-activated protein kinase kinase 7 (Homo sapiens) (UniProt O14733); experiment: Inhibition of MAP2K7 in human HeLa cells lysate at 10 uM pre incubated for 15 mins followed by ADP acyl phosphate probe addition and measured after 10 mins by LC-MS/MS analysis relative to control; format: subcellular; conditions: time 25.0 min
T2 sequence (whole entry): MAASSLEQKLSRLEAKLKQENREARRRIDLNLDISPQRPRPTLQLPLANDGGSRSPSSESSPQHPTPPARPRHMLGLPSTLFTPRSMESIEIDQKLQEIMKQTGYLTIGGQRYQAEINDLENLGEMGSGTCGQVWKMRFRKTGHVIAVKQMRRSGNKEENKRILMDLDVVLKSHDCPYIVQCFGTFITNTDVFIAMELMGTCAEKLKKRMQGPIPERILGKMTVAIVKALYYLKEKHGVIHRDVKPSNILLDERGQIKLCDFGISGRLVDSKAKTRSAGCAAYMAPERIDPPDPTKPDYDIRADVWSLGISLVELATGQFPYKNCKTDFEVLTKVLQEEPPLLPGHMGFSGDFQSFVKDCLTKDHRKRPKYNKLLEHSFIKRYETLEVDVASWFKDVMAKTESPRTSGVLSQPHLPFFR

Insulin receptor = Insulin receptor (Homo sapiens, UniProt P06213); experiment: Inhibition of INSR in human HeLa cells lysate at 10 uM pre incubated for 15 mins followed by ADP acyl phosphate probe addition and measured after 10 mins by LC-MS/MS analysis relative to control; format: subcellular; conditions: time 25.0 min
[7] = target: Macrophage-stimulating protein receptor (Homo sapiens, UniProt Q04912); experiment: Inhibition of RON in human HeLa cells lysate at 2 uM pre incubated for 15 mins followed by ADP acyl phosphate probe addition and measured after 10 mins by LC-MS/MS analysis relative to control; format: subcellular; conditions: time 25.0 min
[8] = target: DNA-dependent protein kinase catalytic subunit (Homo sapiens, UniProt P78527); experiment: Inhibition of PRKDC in human HeLa cells lysate at 2 uM pre incubated for 15 mins followed by ATP acyl phosphate probe addition and measured after 10 mins by LC-MS/MS analysis relative to control; format: subcellular; conditions: time 25.0 min
[9] = target: Serine/threonine-protein kinase 24 (Homo sapiens, UniProt Q9Y6E0); experiment: Inhibition of MST3 in human HeLa cells lysate at 2 uM pre incubated for 15 mins followed by ATP acyl phosphate probe addition and measured after 10 mins by LC-MS/MS analysis relative to control; format: subcellular; conditions: time 25.0 min
HeLa = experiment: Antitumor activity against human HeLa cells xenografted in NOD/SCID mouse assessed as reduction tumor growth at 50 mg/kg, ip administered for 28 days; format: functional, organism-based; conditions: time 28.0 day
Outline: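 HeLa cells (5×10^5, in DMEM) were injected s.c. into the right flank of 6-week-old Nod/Scid mice on day 0. Dosing was 50 mg/kg i.p. twice daily, starting on day 1, 7 or 14 and continuing to day 28; controls received carrier. 6 mice per treated group. Tumors were measured every 2–3 days.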

Lewis lung carcinoma = experiment: Antitumor activity against mouse LL2 cells allografted in C57Bl/6 mouse assessed as reduction tumor growth at 50 mg/kg, ip administered on day 7 post implantation measured after 17 days; format: functional, organism-based; conditions: time 10.0 day
Outline: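 LL/2 cells (1×10^6, in DMEM) were injected s.c. into the right flank of 6-week-old C57Bl/6 mice on day 0. Dosing was 50 mg/kg i.p. twice daily, starting on day 1, 7 or 10 and continuing to day 17; controls received carrier. 6 mice per treated group. Tumors were measured every 2–3 days.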

Chain of Insulin receptor (P06213 28-758 limits assumed): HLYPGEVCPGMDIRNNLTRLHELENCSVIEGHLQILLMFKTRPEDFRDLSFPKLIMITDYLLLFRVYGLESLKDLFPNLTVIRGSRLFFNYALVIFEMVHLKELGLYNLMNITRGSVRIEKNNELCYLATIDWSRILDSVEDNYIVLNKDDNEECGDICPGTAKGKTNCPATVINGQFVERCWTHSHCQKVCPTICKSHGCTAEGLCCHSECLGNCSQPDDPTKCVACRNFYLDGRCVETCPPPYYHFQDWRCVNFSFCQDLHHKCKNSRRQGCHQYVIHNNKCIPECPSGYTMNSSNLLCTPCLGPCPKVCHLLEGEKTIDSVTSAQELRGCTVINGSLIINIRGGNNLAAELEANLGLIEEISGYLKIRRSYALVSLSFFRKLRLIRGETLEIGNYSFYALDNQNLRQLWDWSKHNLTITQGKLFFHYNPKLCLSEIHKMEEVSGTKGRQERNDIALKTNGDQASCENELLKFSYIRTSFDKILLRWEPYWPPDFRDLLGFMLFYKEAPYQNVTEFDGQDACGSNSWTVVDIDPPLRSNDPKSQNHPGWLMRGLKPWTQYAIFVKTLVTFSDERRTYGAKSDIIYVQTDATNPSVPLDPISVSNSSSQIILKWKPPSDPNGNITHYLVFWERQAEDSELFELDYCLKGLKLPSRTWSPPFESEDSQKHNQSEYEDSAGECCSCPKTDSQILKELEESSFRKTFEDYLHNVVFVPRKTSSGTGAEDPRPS
Chain of Insulin receptor (P06213 763-1382 limits assumed): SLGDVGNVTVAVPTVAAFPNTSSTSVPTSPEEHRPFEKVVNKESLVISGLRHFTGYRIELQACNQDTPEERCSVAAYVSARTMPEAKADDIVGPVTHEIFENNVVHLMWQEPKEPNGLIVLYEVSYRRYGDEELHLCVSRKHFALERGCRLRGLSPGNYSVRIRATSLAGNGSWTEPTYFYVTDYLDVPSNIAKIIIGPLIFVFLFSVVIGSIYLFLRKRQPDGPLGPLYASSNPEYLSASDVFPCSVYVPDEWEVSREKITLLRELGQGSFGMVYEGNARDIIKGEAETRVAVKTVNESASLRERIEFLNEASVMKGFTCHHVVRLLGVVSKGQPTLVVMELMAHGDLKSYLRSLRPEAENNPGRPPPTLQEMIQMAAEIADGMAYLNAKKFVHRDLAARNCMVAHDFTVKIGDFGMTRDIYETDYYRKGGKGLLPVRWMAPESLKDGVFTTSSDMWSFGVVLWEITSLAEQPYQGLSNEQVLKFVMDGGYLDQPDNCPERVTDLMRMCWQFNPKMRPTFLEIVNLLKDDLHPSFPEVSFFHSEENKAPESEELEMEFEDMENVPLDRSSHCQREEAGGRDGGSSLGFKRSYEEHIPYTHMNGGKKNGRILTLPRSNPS
Chain of Serine/threonine-protein kinase TAO3 (Q9H2K8 whole entry, the tested form may be a part): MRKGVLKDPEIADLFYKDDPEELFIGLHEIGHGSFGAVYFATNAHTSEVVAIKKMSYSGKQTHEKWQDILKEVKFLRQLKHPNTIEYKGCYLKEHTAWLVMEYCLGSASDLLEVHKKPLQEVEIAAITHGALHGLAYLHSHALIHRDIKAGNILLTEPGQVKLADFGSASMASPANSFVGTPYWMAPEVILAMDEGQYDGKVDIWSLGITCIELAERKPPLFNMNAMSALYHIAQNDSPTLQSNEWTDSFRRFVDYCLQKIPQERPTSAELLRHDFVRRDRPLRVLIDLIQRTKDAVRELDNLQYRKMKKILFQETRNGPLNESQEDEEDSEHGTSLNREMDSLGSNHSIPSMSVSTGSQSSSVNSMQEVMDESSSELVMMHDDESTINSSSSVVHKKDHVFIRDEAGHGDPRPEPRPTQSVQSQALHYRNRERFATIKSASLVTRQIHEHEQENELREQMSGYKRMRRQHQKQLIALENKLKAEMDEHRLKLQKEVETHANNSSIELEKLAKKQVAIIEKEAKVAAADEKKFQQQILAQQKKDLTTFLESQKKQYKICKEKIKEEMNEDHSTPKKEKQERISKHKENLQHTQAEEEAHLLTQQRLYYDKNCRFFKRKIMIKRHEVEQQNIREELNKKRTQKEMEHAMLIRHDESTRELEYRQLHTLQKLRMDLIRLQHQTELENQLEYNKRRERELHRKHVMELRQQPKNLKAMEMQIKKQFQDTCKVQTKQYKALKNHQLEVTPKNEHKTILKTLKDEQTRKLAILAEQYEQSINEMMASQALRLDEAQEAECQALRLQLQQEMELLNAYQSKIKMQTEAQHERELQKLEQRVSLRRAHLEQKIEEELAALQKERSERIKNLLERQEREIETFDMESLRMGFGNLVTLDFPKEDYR
Chain of Epidermal growth factor receptor (P00533 whole entry): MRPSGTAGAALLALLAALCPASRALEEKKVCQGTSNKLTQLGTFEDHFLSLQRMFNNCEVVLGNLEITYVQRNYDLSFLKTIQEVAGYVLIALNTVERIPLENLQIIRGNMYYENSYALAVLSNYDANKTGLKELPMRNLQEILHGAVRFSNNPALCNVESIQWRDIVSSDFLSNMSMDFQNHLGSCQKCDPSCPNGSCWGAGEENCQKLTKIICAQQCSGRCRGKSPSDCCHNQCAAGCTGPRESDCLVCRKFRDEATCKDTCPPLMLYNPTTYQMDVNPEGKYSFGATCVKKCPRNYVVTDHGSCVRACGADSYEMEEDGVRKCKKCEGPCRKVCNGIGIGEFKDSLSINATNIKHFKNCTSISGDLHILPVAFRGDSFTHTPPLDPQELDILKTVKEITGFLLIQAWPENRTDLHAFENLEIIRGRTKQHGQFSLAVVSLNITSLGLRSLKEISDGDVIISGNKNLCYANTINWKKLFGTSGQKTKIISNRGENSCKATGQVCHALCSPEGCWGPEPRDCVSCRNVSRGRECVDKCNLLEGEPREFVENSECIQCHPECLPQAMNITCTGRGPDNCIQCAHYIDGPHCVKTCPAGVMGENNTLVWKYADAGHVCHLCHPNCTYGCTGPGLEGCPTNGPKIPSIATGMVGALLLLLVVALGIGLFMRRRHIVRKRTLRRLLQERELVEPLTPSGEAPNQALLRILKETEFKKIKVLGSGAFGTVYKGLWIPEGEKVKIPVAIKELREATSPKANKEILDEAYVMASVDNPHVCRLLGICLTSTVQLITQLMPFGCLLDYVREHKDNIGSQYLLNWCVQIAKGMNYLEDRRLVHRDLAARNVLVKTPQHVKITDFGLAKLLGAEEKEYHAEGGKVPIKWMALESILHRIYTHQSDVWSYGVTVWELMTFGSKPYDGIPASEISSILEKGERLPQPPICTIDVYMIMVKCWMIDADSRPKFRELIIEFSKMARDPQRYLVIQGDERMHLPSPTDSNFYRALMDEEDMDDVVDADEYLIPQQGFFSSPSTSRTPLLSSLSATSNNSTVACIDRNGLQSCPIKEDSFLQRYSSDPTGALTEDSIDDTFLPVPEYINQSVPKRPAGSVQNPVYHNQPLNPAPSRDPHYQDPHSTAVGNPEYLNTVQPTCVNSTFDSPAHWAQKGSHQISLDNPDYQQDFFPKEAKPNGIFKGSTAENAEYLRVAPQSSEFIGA
Chain of Macrophage-stimulating protein receptor (Q04912 25-304 limits assumed): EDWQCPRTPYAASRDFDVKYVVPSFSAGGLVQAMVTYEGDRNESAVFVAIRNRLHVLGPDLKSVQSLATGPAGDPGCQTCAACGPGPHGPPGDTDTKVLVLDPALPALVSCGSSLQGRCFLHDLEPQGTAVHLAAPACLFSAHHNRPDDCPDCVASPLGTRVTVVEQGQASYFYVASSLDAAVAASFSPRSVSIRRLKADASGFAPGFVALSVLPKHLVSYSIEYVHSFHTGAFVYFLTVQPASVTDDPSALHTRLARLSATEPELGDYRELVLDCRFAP
Chain of Macrophage-stimulating protein receptor (Q04912 310-1400 limits assumed): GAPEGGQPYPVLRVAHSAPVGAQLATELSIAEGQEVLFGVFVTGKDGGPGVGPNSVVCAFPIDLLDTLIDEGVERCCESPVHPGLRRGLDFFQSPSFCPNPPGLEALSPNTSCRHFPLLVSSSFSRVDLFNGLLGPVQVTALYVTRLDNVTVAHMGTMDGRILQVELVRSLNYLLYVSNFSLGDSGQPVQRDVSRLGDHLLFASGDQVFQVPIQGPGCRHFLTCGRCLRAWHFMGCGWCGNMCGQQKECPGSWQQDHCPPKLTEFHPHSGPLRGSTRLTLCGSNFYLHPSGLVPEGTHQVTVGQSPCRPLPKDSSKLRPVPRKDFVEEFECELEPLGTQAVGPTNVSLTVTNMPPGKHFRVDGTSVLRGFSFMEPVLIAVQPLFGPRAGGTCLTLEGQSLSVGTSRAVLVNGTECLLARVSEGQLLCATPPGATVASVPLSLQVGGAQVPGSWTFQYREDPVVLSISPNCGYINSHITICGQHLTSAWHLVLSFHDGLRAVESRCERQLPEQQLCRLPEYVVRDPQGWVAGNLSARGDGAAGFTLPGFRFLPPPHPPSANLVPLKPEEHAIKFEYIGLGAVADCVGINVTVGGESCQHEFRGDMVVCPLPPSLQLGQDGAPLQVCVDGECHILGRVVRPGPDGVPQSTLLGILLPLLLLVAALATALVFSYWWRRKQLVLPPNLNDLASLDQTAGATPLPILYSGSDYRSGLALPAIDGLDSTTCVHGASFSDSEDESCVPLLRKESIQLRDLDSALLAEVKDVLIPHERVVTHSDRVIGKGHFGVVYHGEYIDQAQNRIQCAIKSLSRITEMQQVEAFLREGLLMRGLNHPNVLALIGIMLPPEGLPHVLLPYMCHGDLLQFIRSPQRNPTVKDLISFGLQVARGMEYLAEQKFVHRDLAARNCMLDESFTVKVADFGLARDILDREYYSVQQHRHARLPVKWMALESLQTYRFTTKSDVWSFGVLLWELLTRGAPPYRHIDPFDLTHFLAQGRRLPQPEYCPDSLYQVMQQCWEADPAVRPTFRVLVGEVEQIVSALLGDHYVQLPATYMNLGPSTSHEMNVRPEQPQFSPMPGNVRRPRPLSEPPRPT

CCOc1cc(N2CCC(O)CC2)ccc1Nc1ncc2c(n1)N(C)c1ccccc1C(=O)N2C
pIC50 [1]: < 4.30 | pIC50 (eIF-2-alpha kinase GCN2): < 4.30 | pIC50 [2]: < 4.30 | pIC50 [3]: 4.54 | pIC50 [4]: < 4.30 | pIC50 [5]: < 4.30 | inhibition [6]: -9.9% | inhibition (Insulin receptor): -8% | inhibition [7]: 23.7% | inhibition [8]: 0.6% | inhibition [9]: -3.8% | Activity (HeLa): Active | Activity (Lewis lung carcinoma): Active
